A word on the pIC50: it is the IC50 on a negative log10 scale, so that one unit is a factor of ten. Broadly, the Cmax is the maximum level reached in the sampled fluid or tissue.

For data set [1], the system named is Mus musculus. Briefly: Antialzheimer activity in 5XFAD mouse assessed as reduction in plaque pathology in […] cortex at 600 ppm administered as rodent chow starting from 1.5 months and measured after 5 months by immunolabeling based confocal microscopic analysis. Type of data set: functional, organism-based. Particulars: route po, time 3.5 months. The gist of the method:
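5xFAD mice received 600 ppm PLX3397 in AIN-76A chow from 1.5 to 5 months of age. Brain sections were stained with Thio-S for dense-core plaques and immunolabeled for IBA1, then examined by confocal microscopy.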

Data set [2] is described as follows: Drug concentration in 5XFAD mouse plasma at 75 ppm administered as rodent chow starting from 1.5 months and measured after 5 months. Particulars: route po, time 3.5 months. Type of data set: ADME, cell-free. A digest of the protocol: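 WT or 5xFAD mice were fed PLX3397 in AIN-76A chow at 600 ppm or 75 ppm from 1.5 to 5 months of age. Terminal brain and plasma drug concentrations were determined at study end.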

In data set [3] the target is T1, Macrophage colony-stimulating factor 1 receptor (Mus musculus) (UniProt P09581).
T1 sequence (whole entry): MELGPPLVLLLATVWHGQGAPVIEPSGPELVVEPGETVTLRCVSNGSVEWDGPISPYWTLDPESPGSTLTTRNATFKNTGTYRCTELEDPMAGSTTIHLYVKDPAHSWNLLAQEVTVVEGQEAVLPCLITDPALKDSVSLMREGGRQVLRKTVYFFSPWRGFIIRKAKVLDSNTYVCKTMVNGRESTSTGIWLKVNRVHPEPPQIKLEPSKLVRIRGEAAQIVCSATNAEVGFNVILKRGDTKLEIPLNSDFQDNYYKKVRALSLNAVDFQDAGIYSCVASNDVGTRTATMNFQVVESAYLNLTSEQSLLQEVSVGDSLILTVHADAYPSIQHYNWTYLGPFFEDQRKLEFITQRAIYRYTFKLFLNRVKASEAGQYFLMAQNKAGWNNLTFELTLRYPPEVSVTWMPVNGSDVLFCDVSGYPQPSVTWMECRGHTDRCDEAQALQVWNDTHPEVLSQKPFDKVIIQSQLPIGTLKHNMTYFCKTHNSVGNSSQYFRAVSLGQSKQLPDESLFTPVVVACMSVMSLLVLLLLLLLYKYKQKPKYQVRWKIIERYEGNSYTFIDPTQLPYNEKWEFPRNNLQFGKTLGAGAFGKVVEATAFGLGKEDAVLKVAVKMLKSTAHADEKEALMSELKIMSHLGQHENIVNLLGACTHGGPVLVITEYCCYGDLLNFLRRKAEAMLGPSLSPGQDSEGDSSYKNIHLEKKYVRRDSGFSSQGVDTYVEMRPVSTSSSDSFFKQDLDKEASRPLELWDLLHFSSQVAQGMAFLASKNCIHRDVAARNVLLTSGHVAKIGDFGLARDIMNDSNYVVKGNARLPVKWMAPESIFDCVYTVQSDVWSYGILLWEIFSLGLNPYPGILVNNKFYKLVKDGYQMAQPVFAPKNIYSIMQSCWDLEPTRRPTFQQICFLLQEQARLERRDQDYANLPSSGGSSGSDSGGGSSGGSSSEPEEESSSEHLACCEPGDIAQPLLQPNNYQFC
Put plainly: In vivo inhibition of CSF1R in wildtype mouse assessed as microglial numbers by measuring number of Iba positive cells per FOV in somatosensory cortex at 75 ppm administered as rodent chow starting from 1.5 months and measured after 5 months by immunolabeling based confocal microscopic analysis (reference value: 218 to 349). It counts as functional. The conditions noted are these: route po, time 3.5 months.

Data set [4] concerns the target Serine/threonine-protein kinase MRCK beta (Homo sapiens, UniProt Q9Y5S2). Briefly: Inhibition of CDC42_BPB (unknown origin).
The target in another data set is Ephrin type-A receptor 1 (Homo sapiens, UniProt P21709). Put plainly: Inhibition of EPHA1 (unknown origin).
Data set [5] addresses MAP kinase-activated protein kinase 3 (Homo sapiens, UniProt Q16644). Briefly: Inhibition of MAPKAPK3 (unknown origin).
Data set [6] addresses Serine/threonine-protein kinase PAK 2 (Homo sapiens, UniProt Q13177). Put plainly: Inhibition of PAK2 (unknown origin).
Data set [7] concerns the target Platelet-derived growth factor receptor beta (Homo sapiens, UniProt P09619). Put plainly: Inhibition of PDGFRB (unknown origin).
Data set [8] deals with Tyrosine-protein kinase Yes (Homo sapiens, UniProt P07947). Put plainly: Inhibition of YES1 (unknown origin).
Tyrosine-protein kinase Yes, sequence (P07947 whole entry): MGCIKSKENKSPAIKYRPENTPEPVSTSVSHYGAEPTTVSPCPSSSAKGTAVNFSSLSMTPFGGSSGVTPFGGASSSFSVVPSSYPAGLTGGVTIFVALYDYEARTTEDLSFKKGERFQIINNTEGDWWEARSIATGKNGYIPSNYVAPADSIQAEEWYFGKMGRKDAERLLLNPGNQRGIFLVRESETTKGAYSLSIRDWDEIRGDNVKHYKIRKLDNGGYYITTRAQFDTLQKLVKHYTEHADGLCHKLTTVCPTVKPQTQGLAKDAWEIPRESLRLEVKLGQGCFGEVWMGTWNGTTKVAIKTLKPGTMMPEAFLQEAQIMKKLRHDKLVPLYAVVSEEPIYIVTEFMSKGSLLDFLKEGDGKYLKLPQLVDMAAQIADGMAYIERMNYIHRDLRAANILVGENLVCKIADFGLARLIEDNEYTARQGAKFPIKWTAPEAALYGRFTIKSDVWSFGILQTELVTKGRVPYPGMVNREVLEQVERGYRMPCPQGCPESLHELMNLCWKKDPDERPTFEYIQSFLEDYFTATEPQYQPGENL
A short description of data set [9]: Cmax in male rat at 45 mg/kg, po administered as single dose via gavage. It counts as ADME, organism-based. The conditions noted are these: in vivo.
Data set [10] can be described thus: Drug concentration in 5XFAD mouse plasma at 1200 ppm administered as rodent chow for 180 days. Type of data set: ADME, cell-free. Particulars: route po, time 180 day.
For data set [11], the system named is Mus musculus. Briefly: Antialzheimer activity in 5XFAD mouse assessed as average speed at 1200 ppm administered as rodent chow for 10 to 24 weeks by Open field test (reference value: 0.024 to 0.076 meter/s). It counts as functional. Particulars: route po, time 10-24 weeks.
Data set [12] deals with T1, Macrophage colony-stimulating factor 1 receptor (Mus musculus). Put plainly: In vivo inhibition of CSF1R in wildtype mouse assessed as microglial elimination in thalamus at 1200 ppm administered as rodent chow for 10 weeks by […] based confocal microscopic analysis. The conditions noted are these: route po. It counts as functional.
A short description of data set [13]: Effect on Csf1r RPKM gene expression in 5XFAD mouse hippocampus at 1200 ppm administered as rodent chow starting from 1.5 months and measured after 7 months by RNA-Seq analysis (reference value: 33.840 to 41.629 RPKM). It counts as functional. Particulars: route po, time 5.5 months, 4015 h.
Data set [14] in a line: Effect on Cx3cr1 gene expression in wild type mouse thalamus at 1200 ppm administered as rodent chow starting from 1.5 months and measured after 7 months by RNA-Seq analysis (reference value: 10.263 to 12.137 RPKM). It counts as functional. The conditions noted are these: route po, time 5.5 months, 4015 h.
Data set [15] can be described thus: Effect on C1qa gene expression in wild type mouse hippocampus at 1200 ppm administered as rodent chow starting from 1.5 months and measured after 7 months by RNA-Seq analysis (reference value: 17.148 to 23.051 RPKM). It counts as functional. Particulars: route po, time 5.5 months, 4015 h. A digest of the protocol: (§1)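 WT and 5xFAD mice were treated with 1200 ppm PLX5622 chow or control chow from 1.5 to 7 months of age. Brains were microdissected into cortex, hippocampus and thalamus, and RNA was extracted from tissue powder. Whole-transcriptome RNA-Seq libraries were sequenced, with n = 4 per group per region (48 samples).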

A short description of data set [16]: Effect on C1qa gene expression in wild type mouse thalamus at 1200 ppm administered as rodent chow starting from 1.5 months and measured after 7 months by RNA-Seq analysis (reference value: 19.070 to 32.518). It counts as functional. The conditions noted are these: route po, time 5.5 months, 4015 h. A digest of the protocol:
as §1

A short description of data set [17]: Effect on Siglech gene expression in 5XFAD mouse thalamus at 1200 ppm administered as rodent chow starting from 1.5 months and measured after 7 months by RNA-Seq analysis (reference value: 4.466 to 6.336 RPKM). It counts as functional. Particulars: route po, time 5.5 months, 4015 h.
A short description of data set [18]: Effect on Clec7a gene expression in 5XFAD mouse hippocampus at 1200 ppm administered as rodent chow starting from 1.5 months and measured after 7 months by RNA-Seq analysis (reference value: 4.246 to 7.511 RPKM). Type of data set: functional. The conditions noted are these: route po, time 5.5 months, 4015 h. The gist of the method: as §1
The nature of data set [19]: Effect on Ctsz gene expression in wild type mouse thalamus at 1200 ppm administered as rodent chow starting from 1.5 months and measured after 7 months by RNA-Seq analysis (reference value: 13.234 to 17.920 RPKM). Type of data set: functional. The conditions noted are these: route po, time 5.5 months, 4015 h.

pIC50: −log10 of the molar value. The source made the active and inactive calls. No cut-off for these calls is given here.

MAP kinase-activated protein kinase 3, sequence (Q16644 whole entry): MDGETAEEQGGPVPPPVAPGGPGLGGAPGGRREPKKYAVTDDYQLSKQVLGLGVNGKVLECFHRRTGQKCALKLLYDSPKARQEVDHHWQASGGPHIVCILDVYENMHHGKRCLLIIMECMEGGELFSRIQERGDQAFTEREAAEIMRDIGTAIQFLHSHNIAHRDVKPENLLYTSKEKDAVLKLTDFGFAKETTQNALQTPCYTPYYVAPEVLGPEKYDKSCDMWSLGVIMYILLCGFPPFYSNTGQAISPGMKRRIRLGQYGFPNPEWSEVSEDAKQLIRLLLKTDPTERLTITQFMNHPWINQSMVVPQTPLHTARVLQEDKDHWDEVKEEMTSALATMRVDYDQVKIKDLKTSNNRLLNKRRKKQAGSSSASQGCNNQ
Platelet-derived growth factor receptor beta, sequence (P09619 whole entry): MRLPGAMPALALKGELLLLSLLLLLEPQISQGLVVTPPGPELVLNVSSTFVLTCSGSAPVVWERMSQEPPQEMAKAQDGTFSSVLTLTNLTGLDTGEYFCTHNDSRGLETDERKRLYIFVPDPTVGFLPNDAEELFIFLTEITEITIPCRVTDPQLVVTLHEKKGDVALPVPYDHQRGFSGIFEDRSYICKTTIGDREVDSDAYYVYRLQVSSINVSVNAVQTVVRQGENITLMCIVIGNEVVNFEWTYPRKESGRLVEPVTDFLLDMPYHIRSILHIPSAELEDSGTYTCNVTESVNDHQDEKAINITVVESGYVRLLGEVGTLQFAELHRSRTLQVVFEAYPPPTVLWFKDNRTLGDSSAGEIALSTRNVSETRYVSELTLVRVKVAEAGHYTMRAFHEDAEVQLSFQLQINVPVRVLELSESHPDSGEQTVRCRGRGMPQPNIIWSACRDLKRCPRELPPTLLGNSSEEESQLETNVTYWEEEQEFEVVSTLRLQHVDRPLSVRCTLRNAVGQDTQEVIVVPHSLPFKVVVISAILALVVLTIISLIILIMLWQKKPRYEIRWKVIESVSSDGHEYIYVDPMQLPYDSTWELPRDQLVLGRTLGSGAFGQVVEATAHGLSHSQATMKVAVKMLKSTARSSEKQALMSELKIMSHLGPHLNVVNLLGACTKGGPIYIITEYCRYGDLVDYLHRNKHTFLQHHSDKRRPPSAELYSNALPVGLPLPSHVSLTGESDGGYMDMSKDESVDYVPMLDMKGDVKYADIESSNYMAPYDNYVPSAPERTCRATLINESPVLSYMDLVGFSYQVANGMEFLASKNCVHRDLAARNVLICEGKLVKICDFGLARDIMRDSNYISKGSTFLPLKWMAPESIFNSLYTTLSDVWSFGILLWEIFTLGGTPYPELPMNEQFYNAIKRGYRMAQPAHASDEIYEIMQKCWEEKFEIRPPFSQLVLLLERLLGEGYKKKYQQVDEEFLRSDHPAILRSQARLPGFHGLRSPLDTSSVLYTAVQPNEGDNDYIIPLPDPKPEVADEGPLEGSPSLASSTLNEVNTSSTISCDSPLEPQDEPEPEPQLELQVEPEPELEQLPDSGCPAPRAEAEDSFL
Serine/threonine-protein kinase MRCK beta, sequence (Q9Y5S2 whole entry): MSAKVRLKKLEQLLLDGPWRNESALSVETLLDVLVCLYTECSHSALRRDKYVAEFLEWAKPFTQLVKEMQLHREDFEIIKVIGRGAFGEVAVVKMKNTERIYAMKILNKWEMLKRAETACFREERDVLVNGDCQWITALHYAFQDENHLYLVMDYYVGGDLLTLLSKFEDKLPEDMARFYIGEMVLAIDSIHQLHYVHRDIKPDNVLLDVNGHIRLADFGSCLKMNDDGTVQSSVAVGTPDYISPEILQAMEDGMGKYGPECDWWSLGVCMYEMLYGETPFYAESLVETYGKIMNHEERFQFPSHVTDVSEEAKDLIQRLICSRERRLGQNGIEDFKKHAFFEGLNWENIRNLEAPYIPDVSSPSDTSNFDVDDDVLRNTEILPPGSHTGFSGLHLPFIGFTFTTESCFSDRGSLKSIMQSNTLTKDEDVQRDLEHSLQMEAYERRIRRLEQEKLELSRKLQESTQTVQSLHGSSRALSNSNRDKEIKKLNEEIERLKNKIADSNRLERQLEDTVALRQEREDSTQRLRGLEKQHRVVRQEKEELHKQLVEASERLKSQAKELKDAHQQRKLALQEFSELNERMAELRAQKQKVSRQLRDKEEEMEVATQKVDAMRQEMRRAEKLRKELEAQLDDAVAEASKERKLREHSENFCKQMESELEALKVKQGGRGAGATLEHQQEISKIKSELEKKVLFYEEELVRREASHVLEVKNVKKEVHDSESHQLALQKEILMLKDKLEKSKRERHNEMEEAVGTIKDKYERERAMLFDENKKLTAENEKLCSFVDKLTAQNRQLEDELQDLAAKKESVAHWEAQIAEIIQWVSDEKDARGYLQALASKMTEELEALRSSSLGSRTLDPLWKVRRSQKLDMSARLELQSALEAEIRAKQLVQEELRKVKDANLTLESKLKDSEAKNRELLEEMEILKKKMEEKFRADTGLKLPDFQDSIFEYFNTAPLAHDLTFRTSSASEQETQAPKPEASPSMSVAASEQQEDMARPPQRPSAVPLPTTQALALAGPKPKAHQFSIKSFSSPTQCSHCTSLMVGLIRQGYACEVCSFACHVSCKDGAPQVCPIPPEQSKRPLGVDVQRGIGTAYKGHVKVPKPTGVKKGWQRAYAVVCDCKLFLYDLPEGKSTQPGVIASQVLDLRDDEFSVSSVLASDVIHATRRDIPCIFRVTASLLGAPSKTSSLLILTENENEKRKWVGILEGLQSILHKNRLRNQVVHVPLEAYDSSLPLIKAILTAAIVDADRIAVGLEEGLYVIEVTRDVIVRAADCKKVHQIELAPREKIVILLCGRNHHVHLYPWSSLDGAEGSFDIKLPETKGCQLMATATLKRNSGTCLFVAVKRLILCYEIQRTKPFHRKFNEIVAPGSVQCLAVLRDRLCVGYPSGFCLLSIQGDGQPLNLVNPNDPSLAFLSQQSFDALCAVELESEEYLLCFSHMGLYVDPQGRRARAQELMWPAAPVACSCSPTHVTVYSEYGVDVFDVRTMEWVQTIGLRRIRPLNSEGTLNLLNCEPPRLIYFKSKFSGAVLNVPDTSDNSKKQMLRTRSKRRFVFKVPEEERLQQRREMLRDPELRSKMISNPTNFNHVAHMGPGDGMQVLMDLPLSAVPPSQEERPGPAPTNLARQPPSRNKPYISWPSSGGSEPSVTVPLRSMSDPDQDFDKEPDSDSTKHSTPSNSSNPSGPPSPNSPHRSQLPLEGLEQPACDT
Serine/threonine-protein kinase PAK 2, sequence (Q13177 whole entry): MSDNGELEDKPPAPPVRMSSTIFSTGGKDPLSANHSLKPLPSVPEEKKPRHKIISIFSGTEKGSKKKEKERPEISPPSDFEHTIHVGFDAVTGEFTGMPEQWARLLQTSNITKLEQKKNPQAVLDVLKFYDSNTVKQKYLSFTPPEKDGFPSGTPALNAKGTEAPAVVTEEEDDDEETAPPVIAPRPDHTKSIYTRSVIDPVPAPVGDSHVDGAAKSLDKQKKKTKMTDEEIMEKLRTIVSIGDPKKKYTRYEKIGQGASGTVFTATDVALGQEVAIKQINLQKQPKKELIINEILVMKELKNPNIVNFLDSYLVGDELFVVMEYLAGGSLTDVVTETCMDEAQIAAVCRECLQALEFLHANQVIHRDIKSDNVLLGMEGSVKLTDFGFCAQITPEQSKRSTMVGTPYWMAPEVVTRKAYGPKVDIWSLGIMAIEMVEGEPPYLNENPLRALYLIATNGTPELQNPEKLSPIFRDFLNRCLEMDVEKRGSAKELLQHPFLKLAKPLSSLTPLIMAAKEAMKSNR

On to `FC(F)(F)c1ccc(CNc2ccc(Cc3c[nH]c4ncc(Cl)cc34)cn2)cn1` [PEXIDARTINIB], for which, in the data set with Mus musculus [1], the result was Active. This compound gave a concentration at 2555 h in [2] of 15 µM. In addition, the Activity in data set [3] was determined as 205.
For `COc1ncc(F)cc1CNc1ccc(Cc2c[nH]c3ncc(C)cc23)c(F)n1` [PLX-5622], the negative logarithm of the IC50 (pIC50) (in [4]; at Ephrin type-A receptor 1; in data set [5]; in data set [6]; in [7]; in data set [8]) was less than 6.00 in each case. The same compound yielded a Cmax in [9] of 12000 ng/mL. This compound also had a concentration at 4320 h in [10] of 9090 ng/mL. In addition, the Activity in the data set on Mus musculus [11] worked out at 0.03 meter/s; in data set [13] it was 3.234 RPKM; in [14], 0.026 RPKM; in data set [15], 0.17 RPKM; in [16], 0 RPKM; in data set [17], 0 RPKM. The Activity in data set [18] worked out at 0.239 RPKM; in [19] it was 11.055 RPKM. In addition, the inhibition entry in [12] is “inactive”.

The values above are taken from ChEMBL document CHEMBL5649170, “Sustained microglial depletion with CSF1R inhibitor impairs parenchymal plaque development in an Alzheimer's disease model” (Nat Commun, 2019).
